{"source": "ChEMBL document CHEMBL1145129", "about": "“Design, synthesis, and anticancer properties of 4,4'-dihydroxybenzophenone-2,4-dinitrophenylhydrazone and analogues” (J Med Chem, 2003)", "key": {"[1]": {"test": "In vitro cytotoxicity in KM 12 SM cell line", "type": "functional", "conditions": "Homo sapiens, KM12", "summary_of_the_method": "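Established lines kept in RPMI-1640 with 10% fetal calf serum and penicillin/streptomycin at 36 °C, 10% CO₂. Cells seeded at 2000–3000 cells/well, hydrazones added at several concentrations after 18 h, and exposed a further 36 h. Viable cells read by MTT absorbance at 570 nm; cytostasis (%) = (1 − A/B)×100 against untreated control.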"}, "MDA-MB-435": {"tested_on": "MDA-MB-435", "test": "In vitro cytotoxicity in MDA-MB-435 cell line", "type": "functional, cell-based", "conditions": "Homo sapiens", "summary_of_the_method": "(§1)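 Established tumor lines kept in RPMI-1640 with 10% fetal calf serum and penicillin/streptomycin at 36 °C, 10% CO₂. Seeded 2000–3000 cells/well; hydrazone-containing medium added after 18 h, then 36 h further culture. Viable cells read by MTT absorbance at 570 nm; cytostasis (%) = (1 − A_treated/A_control) × 100.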"}, "[2]": {"test": "In vitro cytotoxicity in SN 12 PM6 cell line", "type": "functional, cell-based", "conditions": "Homo sapiens", "summary_of_the_method": "as §1"}, "[3]": {"test": "In vitro cytotoxicity in estrogen receptor and progesterone receptor negative Human breast tumor cells; (5+/-2, 0.2+/-0.3)", "type": "functional, cell-based"}, "[4]": {"test": "In vitro cytotoxicity in estrogen receptor negative progesterone receptor positive Human breast tumor cells; (3+/-2, 0.4+/-0.1)", "type": "functional, cell-based"}, "[5]": {"test": "In vitro cytotoxicity in estrogen receptor positive progesterone receptor negative Human breast tumor cells; (>5, 0.5)", "type": "functional, cell-based"}, "Colon carcinoma cell": {"tested_on": "Colon carcinoma cell", "test": "In vitro cytotoxicity in Human colon tumor cells; (>12+/-4, >12+/-5)", "type": "functional, cell-based"}, "Homo sapiens [6]": {"species_on_record": "Homo sapiens", "test": "In vitro cytotoxicity in Human ovary tumor cells; (3+/-3, 4.2+/-4)", "type": "functional", "conditions": "Female gonad"}, "Homo sapiens [7]": {"species_on_record": "Homo sapiens", "test": "In vitro cytotoxicity in Human lung tumor cells; (5+/-5, 6+/-5)", "type": "functional"}, "Melanoma tumor cell line": {"tested_on": "Melanoma tumor cell line", "test": "In vitro cytotoxicity in Human melanoma tumor cells; (5+/-4, >10)", "type": "functional, cell-based"}, "[8]": {"test": "In vitro cytotoxicity in FDCP-1 cell line", "conditions": "Mus musculus, FDC-P1"}, "[9]": {"test": "In vitro cytotoxicity in B 16 F10 cell line", "conditions": "Mus musculus, B16-F10"}, "[10]": {"tested_on": "breast cancer cells (Homo sapiens)", "test": "In vitro cytotoxicity in estrogen receptor and progesterone receptor positive Human breast tumor cells; (2.5+/-0.9, 0.5+/-1)"}}}
{"smiles": "O=[N+]([O-])c1ccc(NN=C(c2ccc(O)cc2)c2ccc(O)cc2)c([N+](=O)[O-])c1", "note": "[SIVIFENE]", "values": [{"measurement": "IC50", "setting": "[1]", "result": 5.4, "unit": "µg/mL"}, {"measurement": "IC50", "setting": "MDA-MB-435", "result": 2.1, "unit": "µg/mL"}, {"measurement": "IC50", "setting": "[2]", "result": 4, "unit": "µg/mL"}, {"measurement": "IC50", "setting": "[3]", "result": 12.6, "unit": "µg/mL"}, {"measurement": "IC50", "setting": "[4]", "result": "> 10", "unit": "µg/mL"}, {"measurement": "IC50", "setting": "[5]", "result": "> 10", "unit": "µg/mL"}, {"measurement": "IC50", "setting": "Colon carcinoma cell", "result": 15.2, "unit": "µg/mL"}, {"measurement": "IC50", "setting": "Homo sapiens [6]", "result": 12.3, "unit": "µg/mL"}, {"measurement": "IC50", "setting": "Homo sapiens [7]", "result": 4.9, "unit": "µg/mL"}, {"measurement": "IC50", "setting": "Melanoma tumor cell line", "result": 7, "unit": "µg/mL"}, {"measurement": "IC50", "setting": "[8]", "result": 9.1, "unit": "µg/mL"}, {"measurement": "IC50", "setting": "[9]", "result": 1, "unit": "µg/mL"}, {"measurement": "IC50", "setting": "[10]", "result": 3.5, "unit": "µg/mL"}]}
